The record followed here is ChEMBL document CHEMBL2384941, “A small molecule inhibitor of fungal histone acetyltransferase Rtt109” (Bioorg Med Chem Lett, 2013).

Active and inactive are the calls of the source. The calls are words filed in the database; no cut-off is given here.

The subject of experiment [1] is Rtt109 (Saccharomyces cerevisiae). The experiment is described as follows: Inhibition of Vps75-stimulated recombinant Saccharomyces cerevisiae 6xHis-tagged histone acetyltransferase Rtt109 using H3n21 peptide and acetyl-coenzyme A as substrate assessed as release of CoA at 0.3 to 10 uM preincubated for 5 mins with H3n21 followed by acetyl-coenzyme A addition measured ….

The target of experiment [2] is T1, Histone acetyltransferase SAS2 (Saccharomyces cerevisiae (strain ATCC 204508 / S288c) (Baker's yeast)) (UniProt P40963).
T1 sequence (whole entry): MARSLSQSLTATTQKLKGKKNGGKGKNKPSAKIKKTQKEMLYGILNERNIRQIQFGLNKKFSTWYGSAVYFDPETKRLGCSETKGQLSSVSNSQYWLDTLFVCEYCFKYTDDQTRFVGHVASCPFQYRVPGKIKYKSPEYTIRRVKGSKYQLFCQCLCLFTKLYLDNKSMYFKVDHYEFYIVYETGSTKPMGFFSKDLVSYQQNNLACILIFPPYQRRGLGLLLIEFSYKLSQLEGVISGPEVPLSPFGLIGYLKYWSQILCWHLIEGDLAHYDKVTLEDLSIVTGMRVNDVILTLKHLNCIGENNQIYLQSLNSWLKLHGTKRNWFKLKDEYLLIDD
The experiment is described as follows: Inhibition of Vps75-stimulated recombinant Saccharomyces cerevisiae 6xHis-tagged histone acetyltransferase Rtt109 using H3n21 peptide and acetyl-coenzyme A as substrate assessed as release of coenzyme A at 56 1.3 nM incubated for 5 mins prior to acetyl-coenzyme A addition measured every 2 mins for 10 mins by ThioGlo1 assay relative to control.

The target in experiment [3] is Histone acetyltransferase p300 (Homo sapiens) (UniProt Q09472). The experiment is described as follows: Inhibition of N-terminal 6xHis-Flag epitope-tagged histone acetyltransferase p300 catalytic domain (1195 to 1810) (unknown origin) expressed in Escherichia coli BL21 using (H3-H4)2 peptide and acetyl-coenzyme A as substrate assessed as inhibition of lysine acetylation incubated for 5 mins prior to acetyl-coenzyme A addition measured after 30 mins by ELISA. The method in brief: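 p300 (15 µg/ml) with […] (H3-H4)2 tetramers. Pre-incubated 5 min with compound or DMSO, then started with 15 µM acetyl-CoA. Run 30 min at 30°C. Lysine acetylation detected by ELISA with a polyclonal anti-acetyllysine antibody.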
Sequence of Histone acetyltransferase p300 (Homo sapiens) (Q09472 whole entry, the tested form may be a part): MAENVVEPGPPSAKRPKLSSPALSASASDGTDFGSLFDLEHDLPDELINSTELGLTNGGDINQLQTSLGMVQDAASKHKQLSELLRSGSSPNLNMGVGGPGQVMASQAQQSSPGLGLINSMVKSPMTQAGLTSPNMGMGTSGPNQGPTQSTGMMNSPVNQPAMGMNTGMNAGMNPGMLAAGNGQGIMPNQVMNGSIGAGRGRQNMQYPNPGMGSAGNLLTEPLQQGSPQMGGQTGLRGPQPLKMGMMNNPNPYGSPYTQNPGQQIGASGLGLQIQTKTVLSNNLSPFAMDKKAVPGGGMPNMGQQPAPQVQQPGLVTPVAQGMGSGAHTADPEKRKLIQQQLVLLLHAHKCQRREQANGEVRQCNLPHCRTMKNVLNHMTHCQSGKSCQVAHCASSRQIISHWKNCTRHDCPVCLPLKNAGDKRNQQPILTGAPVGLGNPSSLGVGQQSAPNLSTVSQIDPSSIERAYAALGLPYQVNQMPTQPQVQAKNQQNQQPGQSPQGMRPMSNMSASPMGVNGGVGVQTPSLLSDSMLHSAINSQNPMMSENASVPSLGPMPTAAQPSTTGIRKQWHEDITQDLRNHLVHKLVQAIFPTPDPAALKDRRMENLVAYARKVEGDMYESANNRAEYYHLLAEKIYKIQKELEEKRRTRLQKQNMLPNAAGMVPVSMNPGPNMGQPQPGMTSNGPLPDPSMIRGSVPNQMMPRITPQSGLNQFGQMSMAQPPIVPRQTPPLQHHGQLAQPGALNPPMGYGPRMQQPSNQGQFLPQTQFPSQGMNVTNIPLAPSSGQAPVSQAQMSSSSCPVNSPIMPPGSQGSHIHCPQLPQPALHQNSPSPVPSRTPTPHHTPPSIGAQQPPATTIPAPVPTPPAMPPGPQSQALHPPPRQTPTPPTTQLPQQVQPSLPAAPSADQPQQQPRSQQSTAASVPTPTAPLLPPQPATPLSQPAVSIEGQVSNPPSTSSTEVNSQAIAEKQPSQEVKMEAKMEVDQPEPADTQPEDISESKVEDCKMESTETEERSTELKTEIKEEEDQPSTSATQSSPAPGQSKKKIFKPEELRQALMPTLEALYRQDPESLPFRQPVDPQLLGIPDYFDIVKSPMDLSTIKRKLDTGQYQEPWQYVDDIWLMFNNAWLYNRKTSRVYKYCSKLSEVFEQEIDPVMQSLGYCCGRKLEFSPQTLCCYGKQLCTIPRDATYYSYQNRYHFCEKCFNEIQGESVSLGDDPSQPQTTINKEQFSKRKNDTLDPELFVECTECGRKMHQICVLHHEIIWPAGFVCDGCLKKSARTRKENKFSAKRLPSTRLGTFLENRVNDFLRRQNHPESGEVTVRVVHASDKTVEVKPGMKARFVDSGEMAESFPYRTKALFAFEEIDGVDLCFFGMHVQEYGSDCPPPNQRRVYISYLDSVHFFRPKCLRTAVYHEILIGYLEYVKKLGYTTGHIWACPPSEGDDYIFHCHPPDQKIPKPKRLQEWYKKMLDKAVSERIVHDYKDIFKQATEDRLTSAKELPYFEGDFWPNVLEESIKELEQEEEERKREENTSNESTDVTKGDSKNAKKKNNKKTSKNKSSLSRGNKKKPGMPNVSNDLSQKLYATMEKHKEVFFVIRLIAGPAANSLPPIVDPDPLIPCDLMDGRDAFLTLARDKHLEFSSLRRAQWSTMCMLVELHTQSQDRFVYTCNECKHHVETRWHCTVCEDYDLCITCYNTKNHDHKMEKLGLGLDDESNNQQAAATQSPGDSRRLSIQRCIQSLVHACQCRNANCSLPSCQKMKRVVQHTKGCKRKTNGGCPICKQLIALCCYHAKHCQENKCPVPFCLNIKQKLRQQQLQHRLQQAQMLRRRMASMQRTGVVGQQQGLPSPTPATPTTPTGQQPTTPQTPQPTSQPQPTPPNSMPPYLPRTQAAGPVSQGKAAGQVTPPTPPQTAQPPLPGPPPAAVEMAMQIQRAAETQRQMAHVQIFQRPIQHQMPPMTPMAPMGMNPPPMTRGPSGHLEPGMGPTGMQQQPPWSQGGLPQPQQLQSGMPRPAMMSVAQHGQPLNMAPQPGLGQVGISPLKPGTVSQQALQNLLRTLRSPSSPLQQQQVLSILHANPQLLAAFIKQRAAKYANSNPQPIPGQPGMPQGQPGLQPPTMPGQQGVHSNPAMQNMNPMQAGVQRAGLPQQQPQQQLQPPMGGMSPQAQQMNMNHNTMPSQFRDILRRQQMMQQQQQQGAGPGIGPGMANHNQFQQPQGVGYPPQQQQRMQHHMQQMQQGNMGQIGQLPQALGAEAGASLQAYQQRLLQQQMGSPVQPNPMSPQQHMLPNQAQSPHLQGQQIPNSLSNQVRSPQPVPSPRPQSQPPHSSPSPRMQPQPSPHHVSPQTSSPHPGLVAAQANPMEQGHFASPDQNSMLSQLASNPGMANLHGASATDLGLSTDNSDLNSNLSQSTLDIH
(An ELISA detects its analyte on a solid surface through an enzyme-linked reagent.)

Experiment [4] concerns Candida albicans. Briefly: Inhibition of histone acetyltransferase Rtt109 in Candida albicans assessed as camptothecin-induced DNA damage.
The target in experiment [5] is Histone acetyltransferase p300 (Homo sapiens) (UniProt Q09472). Briefly: Inhibition of N-terminal 6xHis-Flag epitope-tagged histone acetyltransferase p300 catalytic domain (1195 to 1810) (unknown origin) expressed in Escherichia coli BL21 using acetyl-coenzyme A as substrate assessed as release of coenzyme A incubated for 5 mins prior to acetyl-coenzyme A addition measured every 2 mins for 10 mins by ThioGlo1 assay. An outline of the steps: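 p300 (15 µg/ml) or Gcn5 (3.1 µg/ml, 61 nM) with 15 µM H3n21 peptide. Pre-incubated 5 min at 30°C with compound (up to 100 µM) or DMSO. Started with 30 µM acetyl-CoA. Released CoA quantified every 2 min over the first 10 min. Rates from linear regression of product versus time.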

In experiment [6] the test system is Candida albicans. The experiment is described as follows: Inhibition of histone acetyltransferase Rtt109 in Candida albicans assessed as inhibition of H3K56 acetylation.
Experiment [7] has as its target T2, Lysine-specific demethylase 4A (Homo sapiens, UniProt O75164).
T2 sequence (O75164 whole entry): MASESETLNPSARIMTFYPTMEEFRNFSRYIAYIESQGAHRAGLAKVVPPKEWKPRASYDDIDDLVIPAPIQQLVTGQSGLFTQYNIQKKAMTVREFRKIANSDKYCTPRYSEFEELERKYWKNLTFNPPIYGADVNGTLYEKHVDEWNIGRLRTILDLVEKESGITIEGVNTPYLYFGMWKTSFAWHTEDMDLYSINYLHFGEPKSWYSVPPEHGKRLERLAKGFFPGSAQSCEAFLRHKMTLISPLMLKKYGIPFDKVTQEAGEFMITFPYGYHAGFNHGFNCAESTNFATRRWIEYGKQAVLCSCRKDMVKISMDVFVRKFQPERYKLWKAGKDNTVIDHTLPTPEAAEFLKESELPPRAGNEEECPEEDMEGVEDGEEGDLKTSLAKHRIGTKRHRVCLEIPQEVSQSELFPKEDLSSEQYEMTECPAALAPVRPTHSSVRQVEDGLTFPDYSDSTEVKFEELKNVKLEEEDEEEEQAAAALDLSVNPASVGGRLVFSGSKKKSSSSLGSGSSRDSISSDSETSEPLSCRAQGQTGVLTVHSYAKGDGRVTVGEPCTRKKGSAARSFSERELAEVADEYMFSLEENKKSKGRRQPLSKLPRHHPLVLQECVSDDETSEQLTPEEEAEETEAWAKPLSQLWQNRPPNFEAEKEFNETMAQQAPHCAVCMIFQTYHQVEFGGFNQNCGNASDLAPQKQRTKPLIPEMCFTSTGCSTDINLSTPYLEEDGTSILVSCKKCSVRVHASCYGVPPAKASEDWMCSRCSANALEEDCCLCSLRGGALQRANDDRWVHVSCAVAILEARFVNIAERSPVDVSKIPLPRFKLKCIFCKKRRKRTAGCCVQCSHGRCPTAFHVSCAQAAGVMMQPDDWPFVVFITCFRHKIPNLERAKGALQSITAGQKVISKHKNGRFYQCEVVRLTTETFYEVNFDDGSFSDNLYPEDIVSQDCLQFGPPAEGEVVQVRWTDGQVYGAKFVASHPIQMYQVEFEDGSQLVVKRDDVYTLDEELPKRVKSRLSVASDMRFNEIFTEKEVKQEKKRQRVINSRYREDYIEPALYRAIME
The experiment is described as follows: Inhibition of JMJD2A tudor domain (unknown origin) using histone H4 peptide trimethylated on lysine 20 as substrate.

Experiment [8] deals with Histone acetyltransferase RTT109 (Saccharomyces cerevisiae) (UniProt Q07794). The experiment is described as follows: Irreversible inhibition of Vps75-stimulated recombinant Saccharomyces cerevisiae 6xHis-tagged histone acetyltransferase Rtt109 using H3n21 peptide as substrate assessed as release of coenzyme A at […] after 4 hrs by 10 fold dilution assay relative to control. Details: scale not given: the % may be the effect or the level left.
Sequence of Histone acetyltransferase RTT109 (Saccharomyces cerevisiae) (Q07794 whole entry, looked up): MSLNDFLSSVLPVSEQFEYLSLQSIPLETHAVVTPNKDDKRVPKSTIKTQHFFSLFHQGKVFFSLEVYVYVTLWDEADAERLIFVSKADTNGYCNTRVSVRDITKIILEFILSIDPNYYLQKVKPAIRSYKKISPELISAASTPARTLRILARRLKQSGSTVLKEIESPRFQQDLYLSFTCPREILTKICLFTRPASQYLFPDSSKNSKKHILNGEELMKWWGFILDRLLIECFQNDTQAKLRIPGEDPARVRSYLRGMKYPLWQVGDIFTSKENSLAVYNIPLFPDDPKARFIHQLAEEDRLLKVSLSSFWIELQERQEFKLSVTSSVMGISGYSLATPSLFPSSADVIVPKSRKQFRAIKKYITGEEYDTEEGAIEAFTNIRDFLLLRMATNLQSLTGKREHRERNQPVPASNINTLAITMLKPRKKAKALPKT

For experiment [9] the target is unchanged. The experiment is described as follows: Inhibition of Vps75-stimulated recombinant Saccharomyces cerevisiae 6xHis-tagged histone acetyltransferase Rtt109 using H3n21 peptide as substrate assessed as release of coenzyme A at […] by ThioGlo1 assay relative to control. More on the design: scale not given: the % may be the effect or the level left.
The subject of experiment [10] is Rtt109 (Saccharomyces cerevisiae). The experiment is described as follows: Inhibition of Vps75-stimulated recombinant Saccharomyces cerevisiae 6xHis-tagged histone acetyltransferase Rtt109 using H3n21 peptide and acetyl-coenzyme A as substrate assessed as release of CoA at 0.1 to 1 uM preincubated for 5 mins with H3n21 followed by acetyl-coenzyme A addition measured after ….

In general, inhibition refers to the relative decrease from the control value, in per cent. On to `CC(C)c1ccc(C2(C)NC(=O)N(CC(=O)N(C)Cc3c(F)cccc3Cl)C2=O)cc1` (stereo unspecified), for which the inhibition entry in [1] is “inactive”.

Take `CCCC1(c2ccccc2)NC(=O)N(Cc2ccc(F)cc2Cl)C1=O` (stereo unspecified): the inhibition result in [1] is “inactive”.

With `CCCCC1(c2ccccc2)NC(=O)N(CC(=O)NCc2ccc(Cl)cc2Cl)C1=O` (stereo unspecified), in experiment [1], the inhibition result is “inactive”.

With `CC(C)CC1(c2ccccc2)NC(=O)N(CC(=O)NCc2ccc(Cl)cc2Cl)C1=O` (stereo unspecified), the inhibition result in experiment [1] is “inactive”.

`CN(Cc1c(F)cccc1Cl)C(=O)CN1C(=O)NC2(CCCCc3ccccc32)C1=O` (stereo unspecified): the inhibition entry in [1] is “inactive”.

For the compound `CCCC1(c2ccccc2)NC(=O)N(Cc2c(F)cccc2Cl)C1=O` (stereo unspecified), the inhibition result in experiment [1] was “inactive”.

As a reminder, the IC50 is the concentration that inhibits the measured activity by half. Take `CCC[C@]1(c2ccccc2)NC(=O)N(CC(=O)N(C)Cc2c(F)cccc2Cl)C1=O`: in experiment [2], the inhibition is 50%. The inhibition entry (in [3]; in the experiment with Candida albicans [4]; in experiment [5]; in the experiment on Candida albicans [6]) was “inactive” in each case. For the same compound, in experiment [7], the half-inhibitory concentration (IC50) was 25 µM. For the same compound, the Activity in experiment [8] is 33%; in experiment [9] it was 47%.

Consider `CCC1(c2ccc(F)cc2)NC(=O)N(CC(=O)NCc2ccc(Cl)cc2Cl)C1=O` (stereo unspecified), for which the inhibition result in [1] is “inactive”.

For the compound `CCC1(c2ccccc2)NC(=O)N(CC(=O)N(C)Cc2c(F)cccc2Cl)C1=O` (stereo unspecified), the inhibition result in experiment [10] was “Active”.
